Experimental data as given in ChEMBL document CHEMBL4627381, “Licochalcone A Selectively Resensitizes ABCG2-Overexpressing Multidrug-Resistant Cancer Cells to Chemotherapeutic Drugs” (J Nat Prod, 2020).
Activity calls are given as the source filed them. The calls are words filed in the database; no cut-off is given here.

What was measured:
[1] = tested on: S1; test: Effect on mitoxantrone-induced cytotoxicity against human S1 cells assessed as fold change in mitoxantrone IC50 at 2 uM after 72 hrs by MTT assay relative to mitoxantrone IC50; type: functional
Outline: (§1)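 Parental S1 colon and H460 lung cancer cells were exposed for 72 h to a mitoxantrone or topotecan concentration series, with or without modulator at 0.5–3.0 μM, and read by MTT. Fold-reversal is IC50 without modulator divided by IC50 with modulator, taken from dose-response curves of three independent experiments.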

[2] = tested on: S1; test: Effect on topotecan-induced cytotoxicity against human S1 cells assessed as fold change in topotecan IC50 at 0.5 uM after 72 hrs by MTT assay relative to topotecan IC50; type: functional; outline: as §1
[3] = tested on: HEK293; test: Effect on Colchicine-induced cytotoxicity against HEK293 cells assessed as fold change in colchicine IC50 at 3 uM after 72 hrs by CCK8 assay relative to colchicine IC50; type: cell-based; details: human, hek293, 72 h
Outline: (§2)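 Reversal assay in parental pcDNA-HEK293 and transfected HEK293 lines (ABCB1 for colchicine, ABCC1 for etoposide, ABCG2 for mitoxantrone/topotecan). Substrate drug series was given with or without nontoxic modulator (0.5, 1.0, 2.0 or 3.0 μM) for 72 h, with a CCK-8 read-out. Fold-reversal is substrate IC50 without modulator divided by IC50 with modulator. Three independent experiments.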

[4] = tested on: GES1; test: Cytotoxicity against human GES-1 cells; type: cell-based
[5] = tested on: S1-M1-80; test: Potentiation of topotecan-induced apoptosis in human S1-M1-80 cells harboring ABCG2 (unknown origin) assessed as necrotic cells at 10 uM incubated for 48 hrs by annexin V/propidium iodide staining based flow cytometry (reference value: 0.4%); type: functional
[6] = tested on: HEK293; test: Effect on mitoxantrone-induced cytotoxicity against HEK293 cells assessed as fold change in mitoxantrone IC50 at 1 uM after 72 hrs by CCK8 assay relative to mitoxantrone IC50; type: cell-based; details: human, hek293, 72 h; outline: as §2
[7] = target: T1, ABCG2 (Homo sapiens, UniProt Q9UNQ0); test: Modulation of ABCG2 (unknown origin) expressed in High Five insect cell vesicle membrane assessed as maximal stimulation of ATPase activity after 20 mins by colorimetric assay relative to baseline; details: membrane vesicles of High Five insect cells expressing ABCG2, read-out: Activity
T1 sequence (Q9UNQ0 whole entry): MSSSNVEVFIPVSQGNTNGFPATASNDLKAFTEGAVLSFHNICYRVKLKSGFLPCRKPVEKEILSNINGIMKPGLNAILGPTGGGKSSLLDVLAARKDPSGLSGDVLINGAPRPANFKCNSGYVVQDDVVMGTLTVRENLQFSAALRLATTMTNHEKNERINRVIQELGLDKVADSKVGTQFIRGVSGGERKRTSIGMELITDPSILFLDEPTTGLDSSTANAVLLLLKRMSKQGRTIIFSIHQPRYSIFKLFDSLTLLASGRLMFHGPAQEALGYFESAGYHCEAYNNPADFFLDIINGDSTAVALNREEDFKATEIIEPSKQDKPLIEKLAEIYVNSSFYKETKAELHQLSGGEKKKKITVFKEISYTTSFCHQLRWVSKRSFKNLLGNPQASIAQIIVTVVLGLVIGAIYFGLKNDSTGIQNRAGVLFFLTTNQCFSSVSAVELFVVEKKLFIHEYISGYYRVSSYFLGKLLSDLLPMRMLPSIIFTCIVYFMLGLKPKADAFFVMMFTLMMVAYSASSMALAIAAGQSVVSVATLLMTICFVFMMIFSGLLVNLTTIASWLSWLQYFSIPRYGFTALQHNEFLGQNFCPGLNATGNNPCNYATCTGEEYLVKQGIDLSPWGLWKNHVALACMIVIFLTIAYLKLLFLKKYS
Outline: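 Membrane vesicles from ABCG2-expressing High Five cells were incubated with LCA (0–390 μM) at 37 °C for 20 min in 50 mM MES-Tris pH 6.8 with ouabain, DTT, NaN3, EGTA and KCl, ±0.3 mM vanadate. Liberated Pi was read by molybdate/ascorbate colorimetry at 880 nm. Vi-sensitive activity = activity minus activity with vanadate; mean ± SD of three experiments.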

[8] = tested on: NCI-H460; test: Effect on mitoxantrone-induced cytotoxicity against human H460 cells assessed as change in mitoxantrone IC50 at 3 uM after 72 hrs by MTT assay relative to mitoxantrone IC50; type: functional; outline: as §1
[9] = target: T2, Broad substrate specificity ATP-binding cassette transporter ABCG2 (Homo sapiens, UniProt Q9UNQ0); test: Reversal of ABCG2 (unknown origin)-mediated multidrug resistance in human S1-M1-80 cells assessed as fold-change in mitoxantrone IC50 at 2 uM after 72 hrs by MTT assay relative to mitoxantrone IC50; type: cell-based; details: s1-m1-80, 72 h
T2 sequence (Q9UNQ0 whole entry): T1 sequence (Q9UNQ0 whole entry)
Outline: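 MTT readout in S1-M1-80 colon cancer cells (mitoxantrone-selected, held in 80 μM mitoxantrone, then drug-free 7 days before assay). Cells were seeded at 5000/well for 24 h, then given increasing mitoxantrone or topotecan with DMSO or non-toxic modulator for 72 h at 37 °C. IC50 came from fitted dose-response curves (at least three independent experiments). Fold-reversal = IC50 without modulator ÷ IC50 with modulator.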

[10] = tested on: S1-M1-80; test: Induction of apoptosis in human S1-M1-80 cells harboring ABCG2 (unknown origin) assessed as early apoptotic cells at 10 uM incubated for 48 hrs by annexin V/propidium iodide staining based flow cytometry (reference value: 2.8%); type: functional
[11] = target: ATP-dependent translocase ABCB1 (Homo sapiens, UniProt P08183); test: Reversal of human ABCB1-mediated multidrug resistance in HEK293/MDR19 cells assessed as fold change in colchicine IC50 at 0.5 uM after 72 hrs by CCK8 relative to colchicine IC50; type: cell-based
Outline: (§3)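 Cells were seeded at 5000/well for 24 h, then given colchicine, etoposide, mitoxantrone or topotecan ± non-toxic modulator (0.5–3.0 μM) for 72 h, with DMSO up to 0.5%. IC50 came from fitted curves (mean ± SD, three experiments). Fold-reversal = IC50 without modulator ÷ IC50 with modulator.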

[12] = target: T2, Broad substrate specificity ATP-binding cassette transporter ABCG2; test: Reversal of human ABCG2-mediated multidrug resistance in HEK293/R482 cells assessed as fold change in mitoxantrone IC50 at 3 uM after 72 hrs by CCK8 assay relative to mitoxantrone IC50; type: cell-based; outline: as §3
[13] = tested on: S1-M1-80; test: Induction of apoptosis in human S1-M1-80 cells harboring ABCG2 (unknown origin) assessed as late apoptotic cells at 10 uM incubated for 48 hrs by annexin V/propidium iodide staining based flow cytometry (reference value: 2.9%); type: functional
[14] = tested on: NCI-H460; test: Induction of pheophorbide A accumulation in human H460 cells at 20 uM incubated for 1 hr by FACScan flow cytometry; type: functional, cell-based
Outline: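 Cells held drug-free 7 days. 3 × 10^5 cells were suspended in IMDM with 5% FCS and loaded with pheophorbide A (ex 395/em 670 nm) for 1 h, with or without LCA (20 μM for single-concentration accumulation) or Ko143 3 μM as reference. Read immediately by flow cytometry. Efflux inhibition was run over a concentration range; mean ± SD of three experiments.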

[15] = target: T2, Broad substrate specificity ATP-binding cassette transporter ABCG2; test: Reversal of human ABCG2-mediated multidrug resistance in HEK293/R482 cells assessed as fold change in mitoxantrone IC50 at 1 uM after 72 hrs by CCK8 assay relative to mitoxantrone IC50; type: cell-based; outline: as §3
[16] = tested on: S1; test: Effect on topotecan-induced cytotoxicity against human S1 cells assessed as fold change in topotecan IC50 at 2 uM after 72 hrs by MTT assay relative to topotecan IC50; type: functional; outline: as §1

Chain of ATP-dependent translocase ABCB1 (P08183 whole entry): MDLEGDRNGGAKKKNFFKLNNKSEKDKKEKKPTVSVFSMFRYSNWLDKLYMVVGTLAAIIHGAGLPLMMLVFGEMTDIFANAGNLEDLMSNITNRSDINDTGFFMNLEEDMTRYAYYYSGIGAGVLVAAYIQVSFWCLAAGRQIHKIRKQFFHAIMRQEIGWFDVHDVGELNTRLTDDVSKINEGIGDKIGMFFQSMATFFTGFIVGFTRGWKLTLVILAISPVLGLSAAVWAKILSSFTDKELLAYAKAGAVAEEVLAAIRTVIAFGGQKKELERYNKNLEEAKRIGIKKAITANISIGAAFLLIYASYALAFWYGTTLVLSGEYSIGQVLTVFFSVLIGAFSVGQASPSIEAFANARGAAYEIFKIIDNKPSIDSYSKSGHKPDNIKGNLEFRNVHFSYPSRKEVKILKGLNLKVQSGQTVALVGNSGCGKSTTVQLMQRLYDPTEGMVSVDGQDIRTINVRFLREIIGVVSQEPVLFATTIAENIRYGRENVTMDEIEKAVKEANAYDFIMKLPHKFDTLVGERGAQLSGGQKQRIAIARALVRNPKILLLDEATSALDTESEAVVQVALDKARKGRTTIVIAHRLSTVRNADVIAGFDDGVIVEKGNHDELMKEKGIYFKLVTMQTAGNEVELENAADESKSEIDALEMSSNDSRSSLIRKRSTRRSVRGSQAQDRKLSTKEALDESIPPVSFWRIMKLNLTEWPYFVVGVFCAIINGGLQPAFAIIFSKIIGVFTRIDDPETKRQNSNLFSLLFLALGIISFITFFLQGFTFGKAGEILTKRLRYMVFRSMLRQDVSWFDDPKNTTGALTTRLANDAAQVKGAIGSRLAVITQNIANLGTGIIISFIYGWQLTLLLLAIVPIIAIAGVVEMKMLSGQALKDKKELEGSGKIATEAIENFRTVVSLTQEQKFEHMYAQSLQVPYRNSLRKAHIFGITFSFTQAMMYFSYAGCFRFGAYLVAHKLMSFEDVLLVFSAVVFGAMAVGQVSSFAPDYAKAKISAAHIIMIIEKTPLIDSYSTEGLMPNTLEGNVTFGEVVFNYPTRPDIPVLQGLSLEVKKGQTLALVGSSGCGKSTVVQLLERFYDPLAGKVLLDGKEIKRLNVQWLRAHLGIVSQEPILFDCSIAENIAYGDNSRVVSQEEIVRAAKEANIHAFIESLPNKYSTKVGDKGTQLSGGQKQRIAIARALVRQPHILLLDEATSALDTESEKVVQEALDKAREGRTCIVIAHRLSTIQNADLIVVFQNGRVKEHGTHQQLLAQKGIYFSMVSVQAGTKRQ

C=CC(C)(C)c1cc(/C=C/C(=O)c2ccc(O)cc2)c(OC)cc1O [LICOAGROCHACONE A]
fold change (FC) [1]: 1.1 | fold change (FC) [2]: 0.9 | fold change (FC) [3]: 0.9 | IC50 [4]: > 180 µM | Activity [5]: 0.8% | fold change (FC) [6]: 1 | Emax at 20 min [7]: 150% | fold change (FC) [8]: 1.1 | fold change (FC) [9]: 28 | Activity [10]: 2.5% | fold change (FC) [11]: 1 | fold change (FC) [12]: 8.1 | Activity [13]: 2.9% | Activity [14]: inactive | fold change (FC) [15]: 7.1 | fold change (FC) [16]: 0.9
